What was measured:
[1] = molecular target: Serine/threonine-protein kinase WNK2 (Homo sapiens) (UniProt Q9Y3S1); assay: Inhibition of human recombinant Wnk2 at 500 nM related to control ULK1
[2] = molecular target: Protein-tyrosine kinase 6 (Homo sapiens) (UniProt Q13882); assay: Inhibition of human recombinant BRK at 500 nM in presence of ATP by radiometric assay relative to control
Summary of the method: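 Part of a radiometric in vitro activity panel of 327 recombinant human kinases. Each kinase was tested in duplicate at one inhibitor concentration. Activity remaining was expressed as a percentage of the vehicle control, and percent inhibition was taken as 100 minus that value.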

[3] = molecular target: Vascular endothelial growth factor receptor 1 (Homo sapiens) (UniProt P17948); assay: Inhibition of human recombinant FLT1 at 500 nM in presence of ATP by radiometric assay relative to control
Sequence of Vascular endothelial growth factor receptor 1 (Homo sapiens) (P17948 whole entry): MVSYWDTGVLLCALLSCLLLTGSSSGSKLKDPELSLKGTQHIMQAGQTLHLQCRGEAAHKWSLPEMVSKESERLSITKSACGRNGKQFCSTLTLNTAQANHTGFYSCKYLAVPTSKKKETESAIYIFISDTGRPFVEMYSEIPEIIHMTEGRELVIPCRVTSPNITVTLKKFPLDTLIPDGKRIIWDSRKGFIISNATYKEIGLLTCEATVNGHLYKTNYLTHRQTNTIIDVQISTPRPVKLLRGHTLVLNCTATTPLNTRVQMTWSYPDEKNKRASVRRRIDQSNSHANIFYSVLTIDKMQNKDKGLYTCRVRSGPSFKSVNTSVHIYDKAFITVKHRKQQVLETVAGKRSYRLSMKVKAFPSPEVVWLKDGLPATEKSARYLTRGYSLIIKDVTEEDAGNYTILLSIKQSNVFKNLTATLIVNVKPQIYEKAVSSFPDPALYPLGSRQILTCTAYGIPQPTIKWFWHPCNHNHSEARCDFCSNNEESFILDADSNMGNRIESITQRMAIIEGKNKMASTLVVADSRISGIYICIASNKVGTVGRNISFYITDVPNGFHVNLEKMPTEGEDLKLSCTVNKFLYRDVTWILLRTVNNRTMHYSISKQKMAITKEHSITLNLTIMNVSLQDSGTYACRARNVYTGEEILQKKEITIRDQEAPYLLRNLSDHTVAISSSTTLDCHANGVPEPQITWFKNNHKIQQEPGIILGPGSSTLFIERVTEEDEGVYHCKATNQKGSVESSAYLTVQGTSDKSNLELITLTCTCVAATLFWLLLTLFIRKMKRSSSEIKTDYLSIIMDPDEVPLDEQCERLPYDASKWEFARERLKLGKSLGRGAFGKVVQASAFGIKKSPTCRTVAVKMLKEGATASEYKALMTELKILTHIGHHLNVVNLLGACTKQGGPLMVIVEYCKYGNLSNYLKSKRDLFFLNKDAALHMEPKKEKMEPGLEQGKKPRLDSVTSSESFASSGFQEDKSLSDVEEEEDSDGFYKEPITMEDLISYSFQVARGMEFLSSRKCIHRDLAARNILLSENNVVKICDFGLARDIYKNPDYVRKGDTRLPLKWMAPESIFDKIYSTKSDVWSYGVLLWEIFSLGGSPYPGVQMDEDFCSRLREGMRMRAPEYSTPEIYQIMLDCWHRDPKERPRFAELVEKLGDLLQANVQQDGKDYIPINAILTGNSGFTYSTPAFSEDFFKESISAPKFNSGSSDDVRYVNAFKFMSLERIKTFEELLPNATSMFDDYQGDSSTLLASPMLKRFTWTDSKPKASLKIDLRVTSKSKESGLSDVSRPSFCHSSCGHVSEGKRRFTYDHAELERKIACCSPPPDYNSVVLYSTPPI

[4] = molecular target: NT-3 growth factor receptor (Homo sapiens) (UniProt Q16288); assay: Inhibition of human recombinant TRKC at 500 nM related to control ULK1
[5] = molecular target: Platelet-derived growth factor receptor beta (Homo sapiens) (UniProt P09619); assay: Inhibition of human recombinant PDGFRb at 500 nM related to control ULK1
[6] = molecular target: Tyrosine-protein kinase SYK (Homo sapiens) (UniProt P43405); assay: Inhibition of human recombinant SYK at 500 nM in presence of ATP by radiometric assay relative to control
[7] = molecular target: Interferon-induced, double-stranded RNA-activated protein kinase (Homo sapiens) (UniProt P19525); assay: Inhibition of human recombinant PKR at 500 nM related to control ULK1
Sequence of Interferon-induced, double-stranded RNA-activated protein kinase (Homo sapiens) (P19525 whole entry): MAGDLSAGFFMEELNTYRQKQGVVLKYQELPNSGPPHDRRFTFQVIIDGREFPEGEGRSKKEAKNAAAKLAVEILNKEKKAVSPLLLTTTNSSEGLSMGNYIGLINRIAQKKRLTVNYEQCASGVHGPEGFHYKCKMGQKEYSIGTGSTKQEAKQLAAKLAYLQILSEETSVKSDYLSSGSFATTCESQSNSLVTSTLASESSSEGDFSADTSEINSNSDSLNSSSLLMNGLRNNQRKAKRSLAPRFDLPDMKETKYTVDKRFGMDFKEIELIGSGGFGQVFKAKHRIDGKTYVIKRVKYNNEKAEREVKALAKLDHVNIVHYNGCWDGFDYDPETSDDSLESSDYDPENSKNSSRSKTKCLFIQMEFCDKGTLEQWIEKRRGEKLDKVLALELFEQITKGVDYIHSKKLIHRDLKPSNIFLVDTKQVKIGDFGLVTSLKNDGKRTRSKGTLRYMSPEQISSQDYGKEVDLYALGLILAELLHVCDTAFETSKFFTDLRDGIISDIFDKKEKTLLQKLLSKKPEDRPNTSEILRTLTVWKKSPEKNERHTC

[8] = molecular target: Myosin light chain kinase, smooth muscle (Homo sapiens) (UniProt Q15746); assay: Inhibition of human recombinant smMLCK at 500 nM in presence of ATP by radiometric assay relative to control
[9] = molecular target: T1, Testis-specific serine/threonine-protein kinase 2 (Homo sapiens) (UniProt Q96PF2); assay: Inhibition of human recombinant TSSK2 at 15 nM in presence of ATP by radiometric assay relative to control
T1 sequence (whole entry): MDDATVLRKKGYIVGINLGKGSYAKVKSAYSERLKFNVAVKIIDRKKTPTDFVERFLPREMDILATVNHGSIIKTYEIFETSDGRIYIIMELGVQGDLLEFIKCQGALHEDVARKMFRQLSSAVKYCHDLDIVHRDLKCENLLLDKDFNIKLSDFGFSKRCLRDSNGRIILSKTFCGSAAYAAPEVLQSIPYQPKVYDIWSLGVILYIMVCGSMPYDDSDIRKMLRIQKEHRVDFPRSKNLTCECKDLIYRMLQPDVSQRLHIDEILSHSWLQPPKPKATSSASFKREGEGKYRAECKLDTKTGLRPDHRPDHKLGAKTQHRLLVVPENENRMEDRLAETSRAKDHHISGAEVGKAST

[10] = molecular target: Rho-associated protein kinase 2 (Homo sapiens) (UniProt O75116); assay: Inhibition of human recombinant ROCK2 at 15 nM related to control ULK1
Sequence of Rho-associated protein kinase 2 (Homo sapiens) (O75116 whole entry, looked up): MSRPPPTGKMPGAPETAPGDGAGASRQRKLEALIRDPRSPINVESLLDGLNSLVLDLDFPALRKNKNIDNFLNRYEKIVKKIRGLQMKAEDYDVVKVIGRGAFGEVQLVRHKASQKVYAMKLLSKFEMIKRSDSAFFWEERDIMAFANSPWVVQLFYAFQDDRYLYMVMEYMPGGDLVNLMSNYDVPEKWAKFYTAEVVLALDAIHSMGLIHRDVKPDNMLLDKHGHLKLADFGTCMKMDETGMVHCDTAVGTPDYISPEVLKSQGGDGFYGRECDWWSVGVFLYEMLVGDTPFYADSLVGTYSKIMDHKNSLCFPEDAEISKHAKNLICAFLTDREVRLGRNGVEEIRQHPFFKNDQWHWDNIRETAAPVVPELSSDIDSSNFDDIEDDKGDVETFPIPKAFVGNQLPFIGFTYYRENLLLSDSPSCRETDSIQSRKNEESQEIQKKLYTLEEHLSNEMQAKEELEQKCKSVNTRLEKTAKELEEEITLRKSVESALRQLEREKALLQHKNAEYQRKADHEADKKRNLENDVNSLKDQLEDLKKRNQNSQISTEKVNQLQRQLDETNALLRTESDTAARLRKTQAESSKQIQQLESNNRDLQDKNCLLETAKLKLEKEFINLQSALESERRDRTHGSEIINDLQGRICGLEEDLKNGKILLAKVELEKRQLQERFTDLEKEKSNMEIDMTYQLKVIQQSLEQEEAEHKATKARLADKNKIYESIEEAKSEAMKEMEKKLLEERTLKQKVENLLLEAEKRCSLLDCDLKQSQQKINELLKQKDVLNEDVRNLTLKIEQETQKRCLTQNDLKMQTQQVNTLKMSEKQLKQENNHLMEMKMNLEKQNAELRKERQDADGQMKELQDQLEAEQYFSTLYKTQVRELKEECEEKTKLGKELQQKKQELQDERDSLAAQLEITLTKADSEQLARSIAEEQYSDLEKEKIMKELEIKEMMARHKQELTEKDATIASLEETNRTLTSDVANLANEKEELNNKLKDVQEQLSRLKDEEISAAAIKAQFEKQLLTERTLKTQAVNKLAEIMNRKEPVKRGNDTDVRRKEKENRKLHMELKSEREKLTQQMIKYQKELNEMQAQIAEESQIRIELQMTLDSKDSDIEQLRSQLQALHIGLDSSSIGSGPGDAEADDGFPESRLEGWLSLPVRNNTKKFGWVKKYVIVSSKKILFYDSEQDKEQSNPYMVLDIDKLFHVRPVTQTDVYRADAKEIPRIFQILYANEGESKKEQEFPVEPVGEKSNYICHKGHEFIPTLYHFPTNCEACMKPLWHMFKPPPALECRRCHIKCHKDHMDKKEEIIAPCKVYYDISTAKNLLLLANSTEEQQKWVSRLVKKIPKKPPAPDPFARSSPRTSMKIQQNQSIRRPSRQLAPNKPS

[11] = molecular target: T2, Activin receptor type-1B (Homo sapiens) (UniProt P36896); assay: Inhibition of human recombinant ALK4 at 15 nM in presence of ATP by radiometric assay relative to control
T2 sequence (whole entry): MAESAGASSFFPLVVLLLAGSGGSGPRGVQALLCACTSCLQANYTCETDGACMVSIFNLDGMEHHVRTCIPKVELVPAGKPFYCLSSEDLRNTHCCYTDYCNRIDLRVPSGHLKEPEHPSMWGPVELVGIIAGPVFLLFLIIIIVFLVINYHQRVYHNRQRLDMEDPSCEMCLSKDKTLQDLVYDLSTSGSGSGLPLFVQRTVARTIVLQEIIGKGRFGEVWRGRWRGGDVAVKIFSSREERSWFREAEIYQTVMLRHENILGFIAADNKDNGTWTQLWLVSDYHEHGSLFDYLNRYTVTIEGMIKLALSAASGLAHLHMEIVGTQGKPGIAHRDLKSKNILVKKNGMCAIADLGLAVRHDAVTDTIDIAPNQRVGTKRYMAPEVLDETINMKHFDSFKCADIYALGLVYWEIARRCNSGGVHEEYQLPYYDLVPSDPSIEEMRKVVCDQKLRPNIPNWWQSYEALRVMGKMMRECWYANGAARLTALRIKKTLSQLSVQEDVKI
Summary of the method: (§1)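 Panel of 327 recombinant human kinases, each assayed in vitro by radiometric activity assay in duplicate at a single inhibitor concentration per compound, chosen with reference to its ULK1 inhibition. Activity remaining was expressed as percent of vehicle control, and percent inhibition was calculated as 100 minus percent activity remaining.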

[12] = molecular target: Cyclin-dependent kinase 12 (Homo sapiens) (UniProt Q9NYV4); assay: Inhibition of human recombinant CRK7 at 15 nM in presence of ATP by radiometric assay relative to control
[13] = molecular target: PAS domain-containing serine/threonine-protein kinase (Homo sapiens) (UniProt Q96RG2); assay: Inhibition of human recombinant PASK at 15 nM in presence of ATP by radiometric assay relative to control
Sequence of PAS domain-containing serine/threonine-protein kinase (Homo sapiens) (Q96RG2 whole entry, the tested form may be a part): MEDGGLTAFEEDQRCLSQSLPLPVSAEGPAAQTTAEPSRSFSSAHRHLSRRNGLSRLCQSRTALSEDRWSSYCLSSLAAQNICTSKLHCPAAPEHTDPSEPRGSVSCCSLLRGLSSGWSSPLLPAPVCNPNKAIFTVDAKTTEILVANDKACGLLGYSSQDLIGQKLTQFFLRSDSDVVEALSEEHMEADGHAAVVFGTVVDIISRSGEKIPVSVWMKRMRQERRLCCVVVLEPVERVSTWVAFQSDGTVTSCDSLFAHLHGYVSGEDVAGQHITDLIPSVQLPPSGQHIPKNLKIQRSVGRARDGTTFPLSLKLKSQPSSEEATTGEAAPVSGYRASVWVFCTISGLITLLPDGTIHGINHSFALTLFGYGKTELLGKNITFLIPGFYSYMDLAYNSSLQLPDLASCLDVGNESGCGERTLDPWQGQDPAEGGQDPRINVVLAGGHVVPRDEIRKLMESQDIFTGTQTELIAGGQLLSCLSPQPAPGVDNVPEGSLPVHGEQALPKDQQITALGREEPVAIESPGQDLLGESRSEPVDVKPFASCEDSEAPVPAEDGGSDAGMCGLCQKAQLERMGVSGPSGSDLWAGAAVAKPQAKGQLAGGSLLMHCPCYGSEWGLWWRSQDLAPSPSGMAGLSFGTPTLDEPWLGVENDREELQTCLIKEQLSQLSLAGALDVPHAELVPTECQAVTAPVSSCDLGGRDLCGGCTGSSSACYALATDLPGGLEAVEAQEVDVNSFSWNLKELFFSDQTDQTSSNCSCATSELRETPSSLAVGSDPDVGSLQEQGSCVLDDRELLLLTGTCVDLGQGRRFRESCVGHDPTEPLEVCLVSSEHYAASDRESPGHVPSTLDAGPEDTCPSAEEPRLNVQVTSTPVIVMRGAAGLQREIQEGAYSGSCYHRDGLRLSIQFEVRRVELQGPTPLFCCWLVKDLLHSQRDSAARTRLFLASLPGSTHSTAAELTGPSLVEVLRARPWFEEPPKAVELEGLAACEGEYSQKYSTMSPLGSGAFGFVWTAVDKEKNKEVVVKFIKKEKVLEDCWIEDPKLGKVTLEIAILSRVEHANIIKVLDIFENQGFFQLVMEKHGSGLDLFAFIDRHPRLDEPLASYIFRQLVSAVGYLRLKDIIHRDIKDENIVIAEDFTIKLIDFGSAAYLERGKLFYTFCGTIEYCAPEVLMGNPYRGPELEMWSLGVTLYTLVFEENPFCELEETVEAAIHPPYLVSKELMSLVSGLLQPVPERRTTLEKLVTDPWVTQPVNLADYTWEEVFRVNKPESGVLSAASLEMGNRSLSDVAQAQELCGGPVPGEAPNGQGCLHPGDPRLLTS

[14] = molecular target: Tyrosine-protein kinase HCK (Homo sapiens) (UniProt P08631); assay: Inhibition of human recombinant HCK at 15 nM in presence of ATP by radiometric assay relative to control
[15] = molecular target: Dual specificity protein kinase CLK2 (Homo sapiens) (UniProt P49760); assay: Inhibition of human recombinant CLK2 at 15 nM related to control ULK1
[16] = molecular target: Phosphorylase b kinase gamma catalytic chain, skeletal muscle/heart isoform (Homo sapiens) (UniProt Q16816); assay: Inhibition of human recombinant PHKg1 at 40 nM in presence of ATP by radiometric assay relative to control
Sequence of Phosphorylase b kinase gamma catalytic chain, skeletal muscle/heart isoform (Homo sapiens) (Q16816 whole entry, looked up, canonical isoform): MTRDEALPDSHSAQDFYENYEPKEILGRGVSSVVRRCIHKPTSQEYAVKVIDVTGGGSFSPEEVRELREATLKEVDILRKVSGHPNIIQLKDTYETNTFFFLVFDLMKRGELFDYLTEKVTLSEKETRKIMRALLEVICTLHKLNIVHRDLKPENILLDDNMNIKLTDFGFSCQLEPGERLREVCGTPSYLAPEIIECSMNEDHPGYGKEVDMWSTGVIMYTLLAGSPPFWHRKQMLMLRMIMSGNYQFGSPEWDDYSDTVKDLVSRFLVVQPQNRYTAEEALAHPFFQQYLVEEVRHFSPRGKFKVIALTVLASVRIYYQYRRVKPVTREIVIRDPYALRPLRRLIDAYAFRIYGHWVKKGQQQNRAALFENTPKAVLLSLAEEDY

[17] = molecular target: Tau-tubulin kinase 1 (Homo sapiens) (UniProt Q5TCY1); assay: Inhibition of human recombinant TTBK1 at 40 nM related to control ULK1
[18] = molecular target: PAS domain-containing serine/threonine-protein kinase (Homo sapiens) (UniProt Q96RG2); assay: Inhibition of human recombinant PASK at 40 nM related to control ULK1
[19] = molecular target: 5'-AMP-activated protein kinase catalytic subunit alpha-2 (Homo sapiens) (UniProt P54646); assay: Inhibition of human recombinant AMPKa2 at 40 nM in presence of ATP by radiometric assay relative to control; summary of the method: as §1
[20] = molecular target: Angiopoietin-1 receptor (Homo sapiens) (UniProt Q02763); assay: Inhibition of human recombinant Tie2 at 40 nM related to control ULK1

CNC(=O)c1ccccc1Oc1nc(Nc2cc(OC)c(OC)c(OC)c2)ncc1Br
fold change (FC) [1]: 0.01
inhibition [2]: 2%
inhibition [3]: 2%
fold change (FC) [4]: 0
fold change (FC) [5]: 0
inhibition [6]: 0%
fold change (FC) [7]: 0.05
inhibition [8]: 5%

CC(C)[C@H](NC(=O)c1cc(-c2cnn3cc(-c4ccc(OCCN5CCCCC5)cc4)cnc23)cs1)C(F)(F)F
inhibition [9]: 1%
fold change (FC) [10]: 0
inhibition [11]: 20%
inhibition [12]: 4%
inhibition [13]: 0%
inhibition [14]: 26%
fold change (FC) [15]: 0.33

O=C(N[C@@H](C1CC1)C(F)(F)F)c1cc(-c2cnn3cc(-c4ccc(F)cc4)cnc23)cs1
inhibition [16]: 12%
fold change (FC) [17]: 0
fold change (FC) [18]: 0.16
inhibition [19]: 7%
fold change (FC) [20]: 0
